ChEMBL document CHEMBL2021766, “Antiplasmodial activity of novel keto-enamine chalcone-chloroquine based hybrid pharmacophores” (Bioorg Med Chem, 2012)
In brackets after ≈: the same amount, converted by molar mass.

Assays:
[1] = Selectivity index, ratio of CC50 for monkey Vero cells to IC50 for chloroquine-sensitive ring stage Plasmodium falciparum 3D7; type: functional
Summary of the method: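 Vero cells exposed to dilutions of test agents for 72 h; MTT read-out (modified Mosmann method); CC50 by non-linear regression. Ratio taken against the 3D7 IC50 from SYBR Green-I assay.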

Plasmodium yoelii [2] = test: Antimalarial activity against chloroquine-resistant Plasmodium yoelii N-67 infected Swiss mouse assessed as suppression of parasitemia at 100 mg/kg/day, po qd for 4 days measured on day 6; type: functional
Summary of the method: (§1)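 Swiss mice infected with P. yoelii N-67 (1 × 10⁵ parasitized RBC, day 0). Test agents were given as aqueous suspensions with a few drops of Tween 80, orally at 100 mg/kg/day, once daily on days 0–3, to groups of five. Parasitaemia was read from thin blood smears on days 4 and 6. Percent suppression was calculated from group means versus untreated controls. Survival and cure were followed to day 30.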

Plasmodium yoelii [3] = test: Inhibition of beta-hematin formation in Plasmodium yoelii infected Swiss mouse plasma using hemin as substrate after 16 hrs by spectrophotometry; type: functional
Summary of the method: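 Plasma taken by cardiac puncture into 2.0% citrate from male Swiss mice (15–20 g) infected with 1 × 10^5 P. yoelii RBCs, at about 50% parasitemia. Mix: 100 mM sodium acetate pH 5.1, 50 µL plasma, 100 µM hemin, compound, in triplicate, 37 °C for 16 h with shaking. Pellet washed in Tris–HCl pH 7.4 with 2.5% SDS. IC50 = 50% inhibition; three experiments in triplicate.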

Plasmodium falciparum = test: Antimalarial activity against chloroquine-sensitive ring stage Plasmodium falciparum 3D7 after 72 hrs by SYBR Green-I assay; type: functional, organism-based; conditions: 3D7, 72 h
Summary of the method: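 Asynchronous P. falciparum 3D7 culture (over 80% ring stages), 1.0% parasitized cell suspension at 0.8% parasitaemia, incubated with twofold serial dilutions at 37 °C, 5% CO2/air, 72 h. Lysis buffer with 1× SYBR Green-I added, 1 h at 37 °C. Fluorescence read at 485/530 nm excitation/emission. IC50 from triplicate experiments.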

Plasmodium yoelii [4] = test: Antimalarial activity against chloroquine-resistant Plasmodium yoelii N-67 infected Swiss mouse assessed as suppression of parasitemia at 100 mg/kg/day, po qd for 4 days measured on day 4; type: functional; conditions: N-67, 96 h; summary of the method: as §1
Plasmodium yoelii [5] = test: Antimalarial activity against chloroquine-resistant Plasmodium yoelii N-67 infected Swiss mouse assessed as mean survival time at 100 mg/kg/day, po qd for 4 days; type: functional; summary of the method: as §1
Plasmodium yoelii [6] = test: Antimalarial activity against chloroquine-resistant Plasmodium yoelii N-67 infected Swiss mouse assessed as suppression of parasitemia at 20 mg/kg/day, po qd for 4 days measured on day 6; type: functional
Plasmodium yoelii [7] = test: Antimalarial activity against chloroquine-resistant Plasmodium yoelii N-67 infected Swiss mouse assessed as mean survival time at 20 mg/kg/day, po qd for 4 days; type: functional
Plasmodium yoelii [8] = test: Antimalarial activity against chloroquine-resistant Plasmodium yoelii N-67 infected Swiss mouse assessed as suppression of parasitemia at 10 mg/kg/day, po qd for 4 days measured on day 4; type: functional; conditions: N-67, 96 h
Plasmodium yoelii [9] = test: Antimalarial activity against chloroquine-resistant Plasmodium yoelii N-67 infected Swiss mouse assessed as suppression of parasitemia at 10 mg/kg/day, po qd for 4 days measured on day 6; type: functional
Plasmodium yoelii [10] = test: Antimalarial activity against chloroquine-resistant Plasmodium yoelii N-67 infected Swiss mouse assessed as suppression of parasitemia at 20 mg/kg/day, po qd for 4 days measured on day 4; type: functional; conditions: N-67, 96 h
Plasmodium yoelii [11] = test: Antimalarial activity against chloroquine-resistant Plasmodium yoelii N-67 infected Swiss mouse assessed as mean survival time at 10 mg/kg/day, po qd for 4 days; type: functional

Structure (SMILES) | Ratio CC50/IC50 [1] | inhibition in vivo at 100 mg/kg/day (Plasmodium yoelii [2]) | IC50 (Plasmodium yoelii [3]) | IC50 (Plasmodium falciparum) | inhibition in vivo at 100 mg/kg/day (Plasmodium yoelii [4]) | MST (Plasmodium yoelii [5]) | further results
CC(C)(C)C1=CC(/C=C/C(=O)c2ccc(Br)cc2)=CC(=C\NCCNc2ccnc3cc(Cl)ccc23)/C1=O | 1883.62 | 96.7% | 21.9 µg/mL (≈ 37.1 µM) | 0.00464 µg/mL (≈ 0.00785 µM) | 99.9% | 17.6 days | –
CCC(C)C1=CC(/C=C/C(=O)c2ccccc2)=CC(=C\NCCNc2ccnc3cc(Cl)ccc23)/C1=O (stereo not given) | 498.54 | 83.2% | 3.15 µg/mL (≈ 6.15 µM) | 0.0136 µg/mL (≈ 0.0266 µM) | 99.6% | 14.6 days | –
CCC(C)C1=CC(/C=C/C(=O)c2ccc(O)cc2)=CC(=C\NCCNc2ccnc3cc(Cl)ccc23)/C1=O (stereo not given) | 1071.27 | – | 2.71 µg/mL (≈ 5.13 µM) | 0.022 µg/mL (≈ 0.0417 µM) | – | – | –
COc1ccc(C(=O)/C=C/C2=CC(=C\NCCCNc3ccnc4cc(Cl)ccc34)/C(=O)C(C)=C2)cc1 | 295.66 | – | 5.34 µg/mL (≈ 10.4 µM) | 0.0388 µg/mL (≈ 0.0754 µM) | – | – | –
CC1=CC(/C=C/C(=O)c2cccs2)=CC(=C\NCCNc2ccnc3cc(Cl)ccc23)/C1=O | 1414.59 | 82.3% | 3.1 µg/mL (≈ 6.51 µM) | 0.00975 µg/mL (≈ 0.0205 µM) | 99.8% | 16.2 days | –
CCC(C)C1=CC(/C=C/C(=O)c2ccc(OC)cc2)=CC(=C\NCCNc2ccnc3cc(Cl)ccc23)/C1=O (stereo not given) | 1058.05 | – | 12.6 µg/mL (≈ 23.2 µM) | 0.0183 µg/mL (≈ 0.0337 µM) | – | – | –
COc1ccc(C(=O)/C=C/C2=CC(=C\NCCNc3ccnc4cc(Cl)ccc34)/C(=O)C(C)=C2)cc1 | 1137.97 | – | 3.01 µg/mL (≈ 6.02 µM) | 0.0167 µg/mL (≈ 0.0333 µM) | – | – | –
CC1=CC(/C=C/C(=O)c2ccc(F)cc2)=CC(=C\NCCNc2ccnc3cc(Cl)ccc23)/C1=O | 1034.23 | 83.5% | 2.91 µg/mL (≈ 5.96 µM) | 0.0109 µg/mL (≈ 0.0222 µM) | 99.5% | 15.6 days | –
CCN(CC)CCCC(C)Nc1ccnc2cc(Cl)ccc12 (stereo not given) [CHLOROQUINE] | – | – | 3.65 µg/mL (≈ 11.4 µM) | – | – | – | inhibition in vivo at 20 mg/kg/day (Plasmodium yoelii [6]): 93.9%; MST (Plasmodium yoelii [7]): >28 days; inhibition in vivo at 10 mg/kg/day (Plasmodium yoelii [8]): 99%; inhibition in vivo at 10 mg/kg/day (Plasmodium yoelii [9]): 93.6%; inhibition in vivo at 20 mg/kg/day (Plasmodium yoelii [10]): 99%; MST (Plasmodium yoelii [11]): 13.6 days
CC1=CC(/C=C/C(=O)c2ccc(O)cc2)=CC(=C\NCCCNc2ccnc3cc(Cl)ccc23)/C1=O | 505.98 | – | 3.48 µg/mL (≈ 6.96 µM) | 0.0351 µg/mL (≈ 0.0702 µM) | – | – | –
CC(C)(C)C1=CC(/C=C/C(=O)c2ccc(Br)cc2)=CC(=C\Nc2ccc(Nc3ccnc4cc(Cl)ccc34)cc2)/C1=O | – | – | 13.9 µg/mL (≈ 21.8 µM) | > 0.1 µg/mL | – | – | –
CC1=CC(/C=C/C(=O)c2ccc(C)cc2)=CC(=C\NCCNc2ccnc3cc(Cl)ccc23)/C1=O | 1034.23 | 88.7% | 2.91 µg/mL (≈ 6.01 µM) | 0.00975 µg/mL (≈ 0.0201 µM) | 99.8% | 17.6 days | –
CC1=CC(/C=C/C(=O)c2ccc(O)cc2)=CC(=C\NCCNc2ccnc3cc(Cl)ccc23)/C1=O | 27548.21 | – | 2.89 µg/mL (≈ 5.95 µM) | 0.00363 µg/mL (≈ 0.00747 µM) | – | – | –
CC(C)(C)C1=CC(/C=C/C(=O)c2ccc(Cl)cc2)=CC(=C\NCCNc2ccnc3cc(Cl)ccc23)/C1=O | 868.3 | – | 8.06 µg/mL (≈ 14.7 µM) | 0.0282 µg/mL (≈ 0.0515 µM) | – | – | –
COc1ccc(C(=O)/C=C/C2=CC(=C\Nc3ccc(Nc4ccnc5cc(Cl)ccc45)cc3)/C(=O)C(C)=C2)cc1 | 315.33 | – | 4.35 µg/mL (≈ 7.94 µM) | 0.201 µg/mL (≈ 0.366 µM) | – | – | –
CCC(C)C1=CC(/C=C/C(=O)c2cccs2)=CC(=C\NCCNc2ccnc3cc(Cl)ccc23)/C1=O (stereo not given) | 1373.63 | 86.7% | 2.62 µg/mL (≈ 5.06 µM) | 0.0091 µg/mL (≈ 0.0176 µM) | 99.4% | 18.2 days | –
CC1=CC(/C=C/C(=O)c2ccc(Cl)cc2)=CC(=C\NCCCNc2ccnc3cc(Cl)ccc23)/C1=O | 513.99 | – | 2.9 µg/mL (≈ 5.59 µM) | 0.0429 µg/mL (≈ 0.0827 µM) | – | – | –
CCC(C)C1=CC(/C=C/C(=O)c2ccc(O)cc2)=CC(=C\NCCCNc2ccnc3cc(Cl)ccc23)/C1=O (stereo not given) | 486.57 | – | 2.93 µg/mL (≈ 5.41 µM) | 0.0424 µg/mL (≈ 0.0783 µM) | – | – | –
CC1=CC(/C=C/C(=O)c2ccc(Cl)cc2)=CC(=C\NCCNc2ccnc3cc(Cl)ccc23)/C1=O | 3755.43 | – | 2.99 µg/mL (≈ 5.93 µM) | 0.0222 µg/mL (≈ 0.044 µM) | – | – | –
CC(C)(C)C1=CC(/C=C/C(=O)c2ccc(Cl)cc2)=CC(=C\Nc2ccc(Nc3ccnc4cc(Cl)ccc34)cc2)/C1=O | 196.7 | – | 7.88 µg/mL (≈ 13.3 µM) | 0.38 µg/mL (≈ 0.639 µM) | – | – | –
COc1cc(C(=O)/C=C/C2=CC(=C\NCCNc3ccnc4cc(Cl)ccc34)/C(=O)C(C)=C2)cc(OC)c1OC | 1392.22 | 82.1% | 9.61 µg/mL (≈ 17.2 µM) | 0.0107 µg/mL (≈ 0.0191 µM) | 99.8% | 17 days | –
CC(C)(C)C1=CC(/C=C/C(=O)c2ccc(F)cc2)=CC(=C\NCCNc2ccnc3cc(Cl)ccc23)/C1=O | 1499.3 | 97% | 13.8 µg/mL (≈ 26 µM) | 0.00719 µg/mL (≈ 0.0136 µM) | 99.9% | 18.4 days | –
CC1=CC(/C=C/C(=O)c2ccc(Br)cc2)=CC(=C\NCCNc2ccnc3cc(Cl)ccc23)/C1=O | 1114.59 | 80.6% | 7.6 µg/mL (≈ 13.8 µM) | 0.0188 µg/mL (≈ 0.0343 µM) | 99.7% | 18 days | –
CCC(C)C1=CC(/C=C/C(=O)c2ccc(OC)cc2)=CC(=C\NCCCNc2ccnc3cc(Cl)ccc23)/C1=O (stereo not given) | 549.12 | – | 6.59 µg/mL (≈ 11.9 µM) | 0.0418 µg/mL (≈ 0.0752 µM) | – | – | –
CC1=CC(/C=C/C(=O)c2ccc(F)cc2)=CC(=C\Nc2ccc(Nc3ccnc4cc(Cl)ccc34)cc2)/C1=O | 407.52 | – | 3.78 µg/mL (≈ 7.05 µM) | 0.16 µg/mL (≈ 0.299 µM) | – | – | –
CCC(C)C1=CC(/C=C/C(=O)c2ccco2)=CC(=C\NCCNc2ccnc3cc(Cl)ccc23)/C1=O (stereo not given) | 1138.22 | 85.8% | 2.89 µg/mL (≈ 5.76 µM) | 0.00709 µg/mL (≈ 0.0141 µM) | 99.5% | 17.6 days | –
CCC(C)C1=CC(/C=C/C(=O)c2ccc(Cl)cc2)=CC(=C\NCCNc2ccnc3cc(Cl)ccc23)/C1=O (stereo not given) | 1014.51 | – | 11.2 µg/mL (≈ 20.5 µM) | 0.0179 µg/mL (≈ 0.0328 µM) | – | – | –
CCC(C)C1=CC(/C=C/C(=O)c2ccc(Cl)cc2)=CC(=C\NCCCNc2ccnc3cc(Cl)ccc23)/C1=O (stereo not given) | 491.77 | – | 6.08 µg/mL (≈ 10.8 µM) | 0.0419 µg/mL (≈ 0.0748 µM) | – | – | –
CCC(C)C1=CC(/C=C/C(=O)c2ccco2)=CC(=C\Nc2ccc(Nc3ccnc4cc(Cl)ccc34)cc2)/C1=O (stereo not given) | 678.11 | – | 3.21 µg/mL (≈ 5.84 µM) | 0.08 µg/mL (≈ 0.145 µM) | – | – | –
